Assay results as given in ChEMBL document CHEMBL1127424, “7-azetidinylquinolones as antibacterial agents. 2. Synthesis and biological activity of 7-(2,3-disubstituted-1-azetidinyl)-4-oxoquinoline- and -1,8-naphthyridine-3-carboxylic acids. Properties and structure-activity relationships of quinolones with an azetidine moiety” (J Med Chem, 1994).
Values after ≈ are worked out from the molar mass of the structure shown. Values joined by “and” are separate entries in the source; they are usually repeats but may differ in a detail not shown here. Equal values may be shown once.

Assays:
[1] = HPLC capacity factor (k'); assay type: ADME
How it was run: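 Ion-pair reversed-phase HPLC on ODS-2 (10 μm) at 45 °C. Mobile phase: 10 mM sodium heptanesulfonate plus 50 mM KH2PO4 (pH 3.5)–methanol 45:55, 1 mL/min. Samples at 100 μg/mL in DMF, injected in duplicate, UV 280 nm. k' = (tR − t0)/t0.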

[2] = Measured ionization constant (pKa); assay type: physicochemical; settings: read-out: pKa1
How it was run: (§1)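 Spectrophotometric titration at 20 ± 1 °C, 0.1 M ionic strength, pH varied with H2SO4 or NaOH made up in the compound stock. Absorbance followed at compound-specific wavelengths chosen from 200–400 nm scans. pKa1 and pKa2 taken as the inflection points of the two-step absorbance vs pH curve.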

[3] = Dissociation constant (pKa); assay type: physicochemical; settings: read-out: pKa2; how it was run: as §1
[4] = Solubility (buffer pH 7.4); assay type: physicochemical; settings: read-out: S
How it was run: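 Excess solid shaken in 0.05 M phosphate buffer pH 7.4 for 24 h at 25 °C. Suspension filtered through 0.22 μm, discarding the first portion. Filtrate diluted in 0.1 N HCl or 0.1 N NaOH and read by UV at the compound's absorbance maximum.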

[5] = system: Staphylococcus aureus; test: In vitro minimum inhibitory concentration for Staphylococcus aureus ATCC 25178; assay type: functional
How it was run: (§2)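 Serial 2-fold agar dilution in Mueller Hinton medium, run alongside a reference quinolone. Inoculum adjusted to 10⁸ cfu/mL; compound range 0.007–16 μg/mL.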

[6] = system: Bacillus cereus; test: In vitro minimum inhibitory concentration for Bacillus cereus ATCC 11778; assay type: functional; how it was run: as §2
[7] = system: Mus musculus; test: Evaluation of efficacy on systemic infections Escherichia coli HM-42, after oral administration in mice; assay type: functional
How it was run: (§3)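 Single oral dose given immediately after infection, one of four doses per group, chosen from in vitro activity. Survival scored after one week. ED50 (total mg/kg protecting 50%) interpolated from survival rates.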

[8] = system: Morganella morganii; test: In vitro minimum inhibitory concentration for Morganella morganii ATCC 8019; assay type: functional; how it was run: as §2
[9] = system: Pseudomonas aeruginosa; test: In vitro minimum inhibitory concentration for Pseudomonas aeruginosa ATCC 10145; assay type: functional; how it was run: as §2
[10] = system: Mus musculus; test: Evaluation of efficacy on systemic infections Staphylococcus aureus HS-93, after oral administration in mice; assay type: functional; how it was run: as §3
[11] = system: Bacillus subtilis; test: In vitro minimum inhibitory concentration for Bacillus subtilis ATCC 6633; assay type: functional; how it was run: as §2
[12] = system: Enterobacter cloacae; test: In vitro minimum inhibitory concentration for Enterobacter cloacae ATCC 23355; assay type: functional
[13] = system: Escherichia coli; test: In vitro minimum inhibitory concentration for Escherichia coli ATCC 10799; assay type: functional; how it was run: as §2
[14] = system: Mus musculus; test: Evaluation of efficacy on systemic infections Pseudomonas aeruginosa HS-116, after oral administration in mice; assay type: functional; how it was run: as §3
[15] = system: Proteus vulgaris; test: In vitro minimum inhibitory concentration for Proteus vulgaris ATCC 8427; assay type: functional; how it was run: as §2
[16] = AUC (0-4 hr) ug/ml/h; assay type: ADME, cell-free; parameters: time < 4 hr; concentration or dose not given beside the values; settings: plasma
How it was run: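 Mice dosed once orally at 50 mg/kg; blood taken from groups of six mice at 0.5, 1, 2 and 4 h. Serum drug assayed by disk agar diffusion bioassay (Bacillus subtilis ATCC 6633 on Seed Agar, 37 °C, 18 h), giving total activity.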

[17] = system: Klebsiella pneumoniae; test: In vitro minimum inhibitory concentration to inhibit Klebsiella pneumoniae ATCC 10031; assay type: functional; how it was run: as §2
[18] = system: Staphylococcus epidermidis; test: In vitro minimum inhibitory concentration for Staphylococcus epidermidis ATCC 155-1; assay type: functional; how it was run: as §2
[19] = system: Enterococcus faecalis; test: In vitro minimum inhibitory concentration for Streptococcus faecalis ATCC 10541; assay type: functional; how it was run: as §2

Log k' [1]	pKa [2]	pKa [3]	solubility [4] [µg/mL]	MIC [5] [µg/mL]	MIC [6] [µg/mL]	MIC [8] [µg/mL]	MIC [9] [µg/mL]	MIC [11] [µg/mL]	MIC [12] [µg/mL]	MIC [13] [µg/mL]	MIC [15] [µg/mL]	AUC [16] [ng·h/mL]	MIC [17] [µg/mL]	MIC [18] [µg/mL]	MIC [19] [µg/mL]	SMILES	ED50 [7] [mg/kg]	ED50 [10] [mg/kg]	ED50 [14] [mg/kg]
0.5153	6.47	7.9	–	–	–	–	–	–	–	–	–	–	–	–	–	CN(C)C1(C)CN(c2cc3c(cc2F)c(=O)c(C(=O)O)cn3C2CC2)C1	–	–	–
0.482	6.44	7.81	–	–	–	–	–	–	–	–	–	–	–	–	–	CN(C)C1CN(c2cc3c(cc2F)c(=O)c(C(=O)O)cn3C2CC2)C1	–	–	–
0.2644	–	–	23.4 (≈ 55.5 µM)	0.12 (≈ 0.285 µM)	0.12 (≈ 0.285 µM)	0.25 (≈ 0.593 µM)	1 (≈ 2.37 µM)	0.06 (≈ 0.142 µM)	0.06 (≈ 0.142 µM)	0.12 (≈ 0.285 µM)	0.5 (≈ 1.19 µM)	22300	0.06 (≈ 0.142 µM)	0.12 (≈ 0.285 µM)	1 (≈ 2.37 µM)	C[C@H]1[C@H](N)CN1c1c(F)cc2c(=O)c(C(=O)O)cn(-c3ccc(F)cc3F)c2c1F	2.3	10	61
0.0828	6.65	–	37.7 (≈ 103 µM)	0.015 (≈ 0.0412 µM)	0.015 (≈ 0.0412 µM)	0.015 (≈ 0.0412 µM)	0.25 (≈ 0.686 µM)	0.015 (≈ 0.0412 µM)	0.015 (≈ 0.0412 µM)	0.03 (≈ 0.0823 µM)	0.06 (≈ 0.165 µM)	12300	0.015 (≈ 0.0412 µM)	0.015 (≈ 0.0412 µM)	0.06 (≈ 0.165 µM)	C[C@H]1[C@H](N)CN1c1c(F)c(N)c2c(=O)c(C(=O)O)cn(C3CC3)c2c1F	4.2	8.7	102
0.1417	–	–	10.4 (≈ 25.7 µM)	0.12 (≈ 0.297 µM)	0.25 (≈ 0.618 µM)	0.25 (≈ 0.618 µM)	1 (≈ 2.47 µM)	0.06 (≈ 0.148 µM)	0.12 (≈ 0.297 µM)	0.25 (≈ 0.618 µM)	1 (≈ 2.47 µM)	25800	0.06 (≈ 0.148 µM)	0.25 (≈ 0.618 µM)	1 (≈ 2.47 µM)	C[C@H]1[C@H](N)CN1c1nc2c(cc1F)c(=O)c(C(=O)O)cn2-c1ccc(F)cc1F	3.3	8.9	140
-0.0397	–	–	–	0.12 (≈ 0.33 µM)	0.25 (≈ 0.688 µM)	0.25 (≈ 0.688 µM)	0.5 (≈ 1.38 µM)	0.06 (≈ 0.165 µM)	0.06 (≈ 0.165 µM)	0.06 (≈ 0.165 µM)	0.25 (≈ 0.688 µM)	2300	0.12 (≈ 0.33 µM)	0.12 (≈ 0.33 µM)	0.25 (≈ 0.688 µM)	C[C@@H]1[C@@H](CN)CN1c1c(F)cc2c(=O)c(C(=O)O)cn(C3CC3)c2c1F	31	20	70
-0.1249	6.58	8.55	–	–	–	–	–	–	–	–	–	–	–	–	–	CC1(N)CN(c2cc3c(cc2F)c(=O)c(C(=O)O)cn3C2CC2)C1	–	–	–
-0.0177 and 0.0094	6.23	8.33	–	–	–	–	–	–	–	–	–	–	–	–	–	CC1(N)CN(c2c(F)cc3c(=O)c(C(=O)O)cn(C4CC4)c3c2F)C1	–	–	–
